Measurements as given in ChEMBL document CHEMBL4043222, “Pyrrolizines: Design, synthesis, anticancer evaluation and investigation of the potential mechanism of action” (Bioorg Med Chem, 2017).
The source made the active and inactive calls. The calls are words filed in the database; no cut-off is given here.

What was measured:
[1] = target: Mitogen-activated protein kinase kinase kinase 5 (Homo sapiens) (UniProt Q99683); experiment: Inhibition of ASK1 (unknown origin) at 10 uM using [33P]-ATP after 20 to 40 mins by scintillation counting method
Mitogen-activated protein kinase kinase kinase 5 (Homo sapiens), sequence (Q99683 whole entry): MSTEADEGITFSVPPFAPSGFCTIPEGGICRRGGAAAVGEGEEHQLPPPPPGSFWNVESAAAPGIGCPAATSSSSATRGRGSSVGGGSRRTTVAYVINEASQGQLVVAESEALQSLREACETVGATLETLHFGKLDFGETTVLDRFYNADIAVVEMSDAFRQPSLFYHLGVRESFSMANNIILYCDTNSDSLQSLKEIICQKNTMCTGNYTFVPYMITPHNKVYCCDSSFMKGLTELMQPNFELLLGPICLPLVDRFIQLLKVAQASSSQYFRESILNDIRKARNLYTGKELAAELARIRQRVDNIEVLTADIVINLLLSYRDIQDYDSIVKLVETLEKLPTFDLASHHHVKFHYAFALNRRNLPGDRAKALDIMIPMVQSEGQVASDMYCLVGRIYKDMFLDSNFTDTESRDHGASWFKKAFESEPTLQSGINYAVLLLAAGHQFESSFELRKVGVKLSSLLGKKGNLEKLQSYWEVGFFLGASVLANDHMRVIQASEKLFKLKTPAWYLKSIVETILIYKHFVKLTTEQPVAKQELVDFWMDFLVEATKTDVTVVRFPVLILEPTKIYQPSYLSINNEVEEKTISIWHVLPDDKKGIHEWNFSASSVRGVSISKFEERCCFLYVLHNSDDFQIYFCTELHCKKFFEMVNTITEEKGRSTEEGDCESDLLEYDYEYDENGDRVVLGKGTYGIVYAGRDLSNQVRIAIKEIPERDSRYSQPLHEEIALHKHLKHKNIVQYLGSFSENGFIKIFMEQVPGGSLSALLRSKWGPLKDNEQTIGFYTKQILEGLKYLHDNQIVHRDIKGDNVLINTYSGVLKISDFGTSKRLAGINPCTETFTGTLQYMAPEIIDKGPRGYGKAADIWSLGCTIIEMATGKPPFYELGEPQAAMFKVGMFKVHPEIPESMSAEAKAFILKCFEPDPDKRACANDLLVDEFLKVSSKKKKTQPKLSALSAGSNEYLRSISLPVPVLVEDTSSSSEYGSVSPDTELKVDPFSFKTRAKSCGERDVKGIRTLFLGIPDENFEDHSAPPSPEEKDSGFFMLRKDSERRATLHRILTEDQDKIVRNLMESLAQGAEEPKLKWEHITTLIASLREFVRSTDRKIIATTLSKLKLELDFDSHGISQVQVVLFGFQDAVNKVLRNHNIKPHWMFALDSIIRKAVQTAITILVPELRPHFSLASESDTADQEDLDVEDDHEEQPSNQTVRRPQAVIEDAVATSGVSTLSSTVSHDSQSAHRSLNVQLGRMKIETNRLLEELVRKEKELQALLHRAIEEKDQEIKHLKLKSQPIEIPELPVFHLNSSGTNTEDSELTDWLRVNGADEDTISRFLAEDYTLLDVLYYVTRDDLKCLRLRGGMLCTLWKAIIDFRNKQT

[2] = target: Rhodopsin kinase GRK1 (Homo sapiens) (UniProt Q15835); experiment: Inhibition of GRK1 (unknown origin) at 10 uM using [33P]-ATP after 20 to 40 mins by scintillation counting method
Rhodopsin kinase GRK1 (Homo sapiens), sequence (Q15835 whole entry): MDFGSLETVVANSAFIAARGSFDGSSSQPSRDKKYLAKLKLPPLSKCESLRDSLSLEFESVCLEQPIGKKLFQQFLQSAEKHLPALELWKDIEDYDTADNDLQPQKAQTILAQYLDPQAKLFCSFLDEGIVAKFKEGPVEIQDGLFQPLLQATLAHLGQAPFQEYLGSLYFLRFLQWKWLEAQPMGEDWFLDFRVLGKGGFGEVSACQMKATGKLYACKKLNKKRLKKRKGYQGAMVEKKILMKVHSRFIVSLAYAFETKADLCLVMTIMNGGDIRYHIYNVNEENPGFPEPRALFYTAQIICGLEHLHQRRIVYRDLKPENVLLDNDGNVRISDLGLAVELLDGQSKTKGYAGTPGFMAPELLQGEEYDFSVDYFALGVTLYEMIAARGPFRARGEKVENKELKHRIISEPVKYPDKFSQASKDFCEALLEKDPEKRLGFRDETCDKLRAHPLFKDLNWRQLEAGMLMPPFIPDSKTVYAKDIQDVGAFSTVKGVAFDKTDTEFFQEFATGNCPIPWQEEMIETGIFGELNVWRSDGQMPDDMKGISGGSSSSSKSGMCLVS

[3] = target: Serine/threonine-protein kinase Sgk1 (Homo sapiens) (UniProt O00141); experiment: Inhibition of SGK1 (unknown origin) at 10 uM using [33P]-ATP after 20 to 40 mins by scintillation counting method
Serine/threonine-protein kinase Sgk1 (Homo sapiens), sequence (O00141 whole entry): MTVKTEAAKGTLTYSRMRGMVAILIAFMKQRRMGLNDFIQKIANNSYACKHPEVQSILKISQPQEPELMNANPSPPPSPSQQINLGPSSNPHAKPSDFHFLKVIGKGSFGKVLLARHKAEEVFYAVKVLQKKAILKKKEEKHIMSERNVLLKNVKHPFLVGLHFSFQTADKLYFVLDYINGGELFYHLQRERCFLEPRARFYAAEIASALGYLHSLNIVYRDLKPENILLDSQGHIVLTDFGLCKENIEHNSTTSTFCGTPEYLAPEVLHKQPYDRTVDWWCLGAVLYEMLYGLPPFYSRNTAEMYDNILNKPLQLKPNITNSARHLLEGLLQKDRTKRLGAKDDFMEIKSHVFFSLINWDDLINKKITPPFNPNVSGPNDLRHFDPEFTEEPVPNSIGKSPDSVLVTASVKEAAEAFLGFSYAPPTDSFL

[4] = target: Dual specificity tyrosine-phosphorylation-regulated kinase 3 (Homo sapiens) (UniProt O43781); experiment: Inhibition of DYRK3 (unknown origin) at 10 uM using [33P]-ATP after 20 to 40 mins by scintillation counting method
[5] = target: Ephrin type-A receptor 1 (Homo sapiens) (UniProt P21709); experiment: Inhibition of EPHA1 (unknown origin) at 10 uM using [33P]-ATP after 20 to 40 mins by scintillation counting method
[6] = target: Tyrosine-protein kinase Blk (Homo sapiens) (UniProt P51451); experiment: Inhibition of BLK (unknown origin) at 10 uM using [33P]-ATP after 20 to 40 mins by scintillation counting method
[7] = target: AMP-activated protein kinase (AMPK) alpha-1/beta-1/gamma-1 (Homo sapiens) (UniProt P54619+Q9Y478+Q13131); experiment: Inhibition of AMPK alpha1/beta1/gamma1 (unknown origin) at 10 uM using [33P]-ATP after 20 to 40 mins by scintillation counting method; type: protein-complex assay
[8] = target: 3-phosphoinositide-dependent protein kinase 1 (Homo sapiens) (UniProt O15530); experiment: Inhibition of PDK1 (unknown origin) at 10 uM using [33P]-ATP after 20 to 40 mins by scintillation counting method
3-phosphoinositide-dependent protein kinase 1 (Homo sapiens), sequence (O15530 whole entry, canonical isoform): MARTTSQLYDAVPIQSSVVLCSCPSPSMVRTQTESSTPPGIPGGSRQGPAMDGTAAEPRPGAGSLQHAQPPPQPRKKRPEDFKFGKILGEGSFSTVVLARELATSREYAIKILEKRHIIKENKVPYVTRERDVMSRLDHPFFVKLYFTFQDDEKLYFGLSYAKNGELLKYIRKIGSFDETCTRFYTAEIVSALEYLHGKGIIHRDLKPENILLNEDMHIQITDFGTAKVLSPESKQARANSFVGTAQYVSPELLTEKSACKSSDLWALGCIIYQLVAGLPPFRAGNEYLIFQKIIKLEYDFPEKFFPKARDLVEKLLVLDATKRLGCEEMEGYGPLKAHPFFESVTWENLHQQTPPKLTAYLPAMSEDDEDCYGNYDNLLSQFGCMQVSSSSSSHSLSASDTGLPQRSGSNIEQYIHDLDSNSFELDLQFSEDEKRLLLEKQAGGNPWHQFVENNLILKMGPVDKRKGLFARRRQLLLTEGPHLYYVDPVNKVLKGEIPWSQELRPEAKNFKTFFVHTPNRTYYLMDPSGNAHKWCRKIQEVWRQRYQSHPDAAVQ

[9] = target: Casein kinase I isoform alpha (Homo sapiens) (UniProt P48729); experiment: Inhibition of CK1alpha1 (unknown origin) at 10 uM using [33P]-ATP after 20 to 40 mins by scintillation counting method
[10] = target: Activin receptor type-1-like (Homo sapiens) (UniProt P37023); experiment: Inhibition of ALK1 (unknown origin) at 10 uM using [33P]-ATP after 20 to 40 mins by scintillation counting method
[11] = target: cGMP-dependent protein kinase 1 (Homo sapiens) (UniProt Q13976); experiment: Inhibition of PRKG1 (unknown origin) at 10 uM using [33P]-ATP after 20 to 40 mins by scintillation counting method
[12] = target: Glycogen synthase kinase-3 alpha (Homo sapiens) (UniProt P49840); experiment: Inhibition of GSK3alpha (unknown origin) at 10 uM using [33P]-ATP after 20 to 40 mins by scintillation counting method
Glycogen synthase kinase-3 alpha (Homo sapiens), sequence (P49840 2-483 limits assumed): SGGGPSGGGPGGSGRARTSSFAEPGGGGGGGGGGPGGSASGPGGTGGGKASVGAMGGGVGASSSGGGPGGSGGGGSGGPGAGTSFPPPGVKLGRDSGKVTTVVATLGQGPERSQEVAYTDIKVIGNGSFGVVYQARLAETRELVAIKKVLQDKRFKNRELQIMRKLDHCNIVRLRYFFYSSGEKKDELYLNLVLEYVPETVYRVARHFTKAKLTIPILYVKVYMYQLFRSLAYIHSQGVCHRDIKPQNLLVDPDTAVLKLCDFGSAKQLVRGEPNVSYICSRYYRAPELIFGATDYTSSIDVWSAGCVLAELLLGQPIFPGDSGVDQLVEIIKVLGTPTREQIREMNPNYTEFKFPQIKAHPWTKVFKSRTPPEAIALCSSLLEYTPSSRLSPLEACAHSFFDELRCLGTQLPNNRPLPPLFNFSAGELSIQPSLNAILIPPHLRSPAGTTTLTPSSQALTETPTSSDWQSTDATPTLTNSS

[13] = target: Ribosomal protein S6 kinase alpha-5 (Homo sapiens) (UniProt O75582); experiment: Inhibition of MSK1 (unknown origin) at 10 uM using [33P]-ATP after 20 to 40 mins by scintillation counting method
[14] = target: Vascular endothelial growth factor receptor 1 (Homo sapiens) (UniProt P17948); experiment: Inhibition of FLT1 (unknown origin) at 10 uM using [33P]-ATP after 20 to 40 mins by scintillation counting method
Vascular endothelial growth factor receptor 1 (Homo sapiens), sequence (P17948 whole entry): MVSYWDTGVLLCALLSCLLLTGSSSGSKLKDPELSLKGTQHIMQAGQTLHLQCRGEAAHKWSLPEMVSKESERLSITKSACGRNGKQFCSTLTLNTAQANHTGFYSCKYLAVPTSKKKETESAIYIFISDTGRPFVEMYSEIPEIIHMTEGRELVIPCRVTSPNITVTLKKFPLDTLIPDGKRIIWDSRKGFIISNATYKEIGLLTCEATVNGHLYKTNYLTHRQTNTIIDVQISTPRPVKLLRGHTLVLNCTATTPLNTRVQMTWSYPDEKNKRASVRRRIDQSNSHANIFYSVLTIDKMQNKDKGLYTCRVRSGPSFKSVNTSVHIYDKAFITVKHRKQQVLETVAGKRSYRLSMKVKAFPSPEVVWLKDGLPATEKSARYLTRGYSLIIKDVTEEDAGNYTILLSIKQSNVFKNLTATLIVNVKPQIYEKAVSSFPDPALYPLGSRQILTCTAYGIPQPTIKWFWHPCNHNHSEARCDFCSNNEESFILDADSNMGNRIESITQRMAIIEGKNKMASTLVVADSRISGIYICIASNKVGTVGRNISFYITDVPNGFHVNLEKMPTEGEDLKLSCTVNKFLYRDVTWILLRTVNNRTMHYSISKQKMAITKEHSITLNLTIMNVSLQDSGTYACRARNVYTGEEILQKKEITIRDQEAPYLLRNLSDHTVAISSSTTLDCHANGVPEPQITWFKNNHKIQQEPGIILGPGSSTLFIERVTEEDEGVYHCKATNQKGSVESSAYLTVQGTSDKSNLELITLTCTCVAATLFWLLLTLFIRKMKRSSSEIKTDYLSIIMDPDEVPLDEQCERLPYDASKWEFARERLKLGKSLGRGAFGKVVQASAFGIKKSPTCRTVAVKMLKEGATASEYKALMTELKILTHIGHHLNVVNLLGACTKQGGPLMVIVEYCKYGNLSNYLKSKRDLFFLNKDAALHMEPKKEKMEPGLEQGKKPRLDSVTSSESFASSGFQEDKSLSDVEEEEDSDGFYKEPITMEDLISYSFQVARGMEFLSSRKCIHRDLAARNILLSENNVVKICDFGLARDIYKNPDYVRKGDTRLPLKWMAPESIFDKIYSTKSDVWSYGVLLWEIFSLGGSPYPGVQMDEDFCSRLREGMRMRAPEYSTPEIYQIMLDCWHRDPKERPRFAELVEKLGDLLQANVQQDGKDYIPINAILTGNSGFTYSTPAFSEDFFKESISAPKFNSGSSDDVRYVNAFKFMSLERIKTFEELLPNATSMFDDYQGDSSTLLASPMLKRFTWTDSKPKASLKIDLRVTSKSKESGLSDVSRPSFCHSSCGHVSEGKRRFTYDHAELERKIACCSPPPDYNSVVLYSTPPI

A549 [15] = experiment: Growth inhibition of human A549 cells by MTT assay; type: functional, cell-based
How it was run: (§1)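 MTT viability. Cells seeded for 24 h, then exposed to compound for 48 h in DMEM/F-12 or DMEM with 5% FBS. Vehicle controls received matching DMSO. MTT added at 0.5 mg/mL for 3 h at 37 °C. Formazan dissolved in DMSO and absorbance read at 570 nm.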

Hep 3B2 = experiment: Growth inhibition of human Hep3B cells by MTT assay; type: functional, cell-based; how it was run: as §1
MCF7 [16] = experiment: Growth inhibition of human MCF7 cells by MTT assay; type: functional, cell-based; how it was run: as §1
[17] = target: T1, Prostaglandin G/H synthase 1 (Ovis aries, UniProt P05979); experiment: Inhibition of ovine COX1 assessed as reduction in PGH2 formation by measuring PGF2alpha by colorimetric assay
T1 sequence (P05979 whole entry): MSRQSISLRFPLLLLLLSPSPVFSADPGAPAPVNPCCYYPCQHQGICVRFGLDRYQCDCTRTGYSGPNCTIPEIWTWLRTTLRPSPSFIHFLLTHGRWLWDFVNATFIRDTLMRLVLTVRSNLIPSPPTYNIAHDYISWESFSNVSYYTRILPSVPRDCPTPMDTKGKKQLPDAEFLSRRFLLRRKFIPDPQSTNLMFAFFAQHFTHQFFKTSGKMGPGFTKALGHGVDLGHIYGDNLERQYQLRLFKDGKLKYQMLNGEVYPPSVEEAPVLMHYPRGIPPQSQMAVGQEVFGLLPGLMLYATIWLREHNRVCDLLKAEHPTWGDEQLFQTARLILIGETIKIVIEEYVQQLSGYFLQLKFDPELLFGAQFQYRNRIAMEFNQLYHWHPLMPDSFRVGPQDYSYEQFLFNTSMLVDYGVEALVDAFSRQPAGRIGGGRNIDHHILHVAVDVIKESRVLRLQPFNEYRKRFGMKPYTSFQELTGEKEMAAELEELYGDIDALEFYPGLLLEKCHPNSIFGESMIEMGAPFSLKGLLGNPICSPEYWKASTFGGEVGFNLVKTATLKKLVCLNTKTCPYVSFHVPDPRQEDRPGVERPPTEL
How it was run: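 Colorimetric COX inhibitor screening kit run per the manufacturer, using ovine COX-1. IC50 calculated from three determinations.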

MCF7 [18] = experiment: Induction of apoptosis in human MCF7 cells assessed as viable cells level at 5 uM incubated for 24 hrs by Annexin V PI/FITC staining based flow cytometry (reference value: 72.3%); type: functional
MCF7 [19] = experiment: Induction of apoptosis in human MCF7 cells assessed as late necrosis cells level at 1 uM incubated for 24 hrs by Annexin V PI/FITC staining based flow cytometry (reference value: […]); type: functional
[20] = target: Serine/threonine-protein kinase Nek1 (Homo sapiens) (UniProt Q96PY6); experiment: Inhibition of NEK1 (unknown origin) at 10 uM using [33P]-ATP after 20 to 40 mins by scintillation counting method
MCF7 [21] = experiment: Induction of apoptosis in human MCF7 cells assessed as late apoptotic cells level at 10 uM incubated for 24 hrs by Annexin V PI/FITC staining based flow cytometry (reference value: 9%); type: functional
MCF7 [22] = experiment: Induction of apoptosis in human MCF7 cells assessed as early apoptotic cells level at 10 uM incubated for 24 hrs by Annexin V PI/FITC staining based flow cytometry (reference value: 17.4%); type: functional
MCF7 [23] = experiment: Induction of cell cycle arrest in human MCF7 cells assessed as increase in accumulation at G2/M phase at 10 uM by propidium iodide staining based flow cytometry relative to untreated control; type: functional
How it was run: (§2)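 MCF-7 seeded at 1×10^5 cells/well and attached overnight, then given 0, 1, 5 or 10 µM for 24 h. Cells pooled, fixed overnight in 70% ice-cold ethanol, treated with RNase A and stained with PI. Flow cytometry on 20000 events with doublets gated out. Mean ± S.D. (n = 3). Compared with DMSO vehicle by one-way ANOVA with Dunnett's test.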

[24] = target: Epidermal growth factor receptor (Homo sapiens) (UniProt P00533); experiment: Inhibition of EGFR (unknown origin) at 10 uM using [33P]-ATP after 20 to 40 mins by scintillation counting method
MCF7 [25] = experiment: Induction of apoptosis in human MCF7 cells assessed as early apoptotic cells level at 1 uM incubated for 24 hrs by Annexin V PI/FITC staining based flow cytometry (reference value: 17.4%); type: functional
MCF7 [26] = experiment: Induction of apoptosis in human MCF7 cells assessed as viable cells level at 1 uM incubated for 24 hrs by Annexin V PI/FITC staining based flow cytometry (reference value: 72.3%); type: functional
MCF7 [27] = experiment: Induction of apoptosis in human MCF7 cells assessed as early apoptotic cells level at 5 uM incubated for 24 hrs by Annexin V PI/FITC staining based flow cytometry (reference value: 17.4%); type: functional
A549 [28] = experiment: Induction of apoptosis in human A549 cells assessed as caspe-3/7 activation at 5 to 20 uM incubated for 24 hrs by Caspase-Glo 3/7 luminescence assay; type: functional, cell-based
How it was run: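 A549 cells plated at 1 x 10^4 per well and allowed 24 h to settle. Medium removed, then compounds added for 24 h at 5, 10 and 20 μM. Vehicle controls received equivalent DMSO. Caspase-3/7 activity read by Caspase-Glo 3/7 luminescence (RLU). Mean ± S.D. (n = 5), experiment done 3 times. Compared with vehicle by one-way ANOVA with Dunnett's test.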

MCF7 [29] = experiment: Induction of apoptosis in human MCF7 cells assessed as late necrosis cells level at 5 uM incubated for 24 hrs by Annexin V PI/FITC staining based flow cytometry (reference value: […]); type: functional
MCF7 [30] = experiment: Induction of apoptosis in human MCF7 cells assessed as late apoptotic cells level at 1 uM incubated for 24 hrs by Annexin V PI/FITC staining based flow cytometry (reference value: 9%); type: functional
MCF7 [31] = experiment: Induction of apoptosis in human MCF7 cells assessed as late apoptotic cells level at 5 uM incubated for 24 hrs by Annexin V PI/FITC staining based flow cytometry (reference value: 9%); type: functional
MCF7 [32] = experiment: Induction of apoptosis in human MCF7 cells assessed as viable cells level at 10 uM incubated for 24 hrs by Annexin V PI/FITC staining based flow cytometry (reference value: 72.3%); type: functional
MCF7 [33] = experiment: Induction of cell cycle arrest in human MCF7 cells assessed as increase in accumulation at S phase at 5 and 10 uM by propidium iodide staining based flow cytometry relative to untreated control; type: functional; how it was run: as §2
MCF7 [34] = experiment: Induction of apoptosis in human MCF7 cells assessed as late necrosis cells level at 10 uM incubated for 24 hrs by Annexin V PI/FITC staining based flow cytometry (reference value: […]); type: functional

In the case of `Cc1ccc(NC(=O)c2ccc(CN3CCN(C)CC3)cc2)cc1Nc1nccc(-c2cccnc2)n1`, the inhibition [1] is reported as -5%, the inhibition [2] is reported as -2% and the inhibition [3] is reported as -3%. The inhibition [4] was 10%, the inhibition [5] was -22% and the inhibition [6] was 3%. For the same compound, the inhibition [7] was -18%, the inhibition [8] was -34% and the inhibition [9] was 0%. For the same compound, the inhibition [10] was -14%, the inhibition [11] was -4% and the inhibition [12] was 1%. For the same compound, the inhibition [13] was -49% and the inhibition [14] was 10%.
Work on `N#Cc1c(N=Cc2cccnc2)c(C(=O)Nc2ccccc2)n2c1CCC2` yielded an IC50 (A549 [15]) of 17.5 µM, an IC50 (Hep 3B2) of 25.8 µM and an IC50 (MCF7 [16]) of 11.7 µM. For the same compound, the IC50 [17] was 11.3 µM.
`Cc1ccc(NC(=O)c2c(N=Cc3cccnc3)c(C#N)c3n2CCC3)cc1` showed an IC50 (A549 [15]) of 20.5 µM, an IC50 (Hep 3B2) of 34.8 µM and an IC50 (MCF7 [16]) of 18.3 µM. The IC50 [17] was 9.54 µM.
Work on `N#Cc1c(N=Cc2cccs2)c(C(=O)Nc2ccc(Cl)cc2)n2c1CCC2` yielded an IC50 (A549 [15]) of 22.8 µM, an IC50 (Hep 3B2) of 11.6 µM and an IC50 (MCF7 [16]) of 4.72 µM. The IC50 [17] was 7.68 µM.
For `Cc1ccc(NC(=O)c2c(N=Cc3ccc4ccccc4c3)c(C#N)c3n2CCC3)cc1`, the inhibition [1] was -19%, the IC50 (A549 [15]) was 3.24 µM and the Activity (MCF7 [18]) was 66.9%. The inhibition [2] was 7%, the inhibition [3] was -16% and the IC50 (Hep 3B2) was 8.69 µM. The Activity (MCF7 [19]) was 0.8%, the inhibition [5] was -37% and the inhibition [20] was 8%. The Activity (MCF7 [21]) was 12.9%, the Activity (MCF7 [22]) was 24.2% and the Activity (MCF7 [23]) was “Active”. It also gave an inhibition [24] of -47%, an inhibition [6] of -16% and an inhibition [7] of -11%. It also gave an Activity (MCF7 [25]) of 16.3%, an Activity (MCF7 [26]) of 72.2% and an inhibition [8] of -27%. The Activity (MCF7 [27]) was 23.5%, the Activity (A549 [28]) was “Active” and the Activity (MCF7 [29]) was 1.1%. It also gave an Activity (MCF7 [30]) of 10.7%, an Activity (MCF7 [31]) of 8.5% and an inhibition [11] of -4%. For the same compound, the Activity (MCF7 [32]) was 62.1%, the inhibition [12] was -5% and the Activity (MCF7 [33]) was “Active”. The Activity (MCF7 [34]) was 0.8%, the inhibition [13] was -43% and the IC50 (MCF7 [16]) was 7.76 µM. For the same compound, the IC50 [17] was 12 µM and the inhibition [14] was -10%.
Compound `COc1cccc2c1C(=O)c1c(O)c3c(c(O)c1C2=O)C[C@@](O)(C(=O)CO)C[C@@H]3O[C@H]1C[C@H](N)[C@H](O)[C@H](C)O1` [DOXORUBICIN] has an IC50 (Hep 3B2) of 2.4 µM and an IC50 (MCF7 [16]) of 2.3 µM.
For `N#Cc1c(N=Cc2ccc3ccccc3c2)c(C(=O)Nc2ccccc2)n2c1CCC2`, the IC50 (A549 [15]) was 7.11 µM, the IC50 (Hep 3B2) was 10.2 µM and the Activity (A549 [28]) was “Active”. It also gave an IC50 (MCF7 [16]) of 5.77 µM and an IC50 [17] of 7.98 µM.
`Cc1ccc(NC(=O)c2c(N=Cc3ccco3)c(C#N)c3n2CCC3)cc1` gave an IC50 (A549 [15]) of 29.4 µM, an IC50 (Hep 3B2) of 24.4 µM and an IC50 (MCF7 [16]) of 16.1 µM. For the same compound, the IC50 [17] was 9.23 µM.
